According to ChEMBL document CHEMBL4373710, “DNA Structural Alteration Leading to Antibacterial Properties of 6-Nitroquinoxaline Derivatives” (J Med Chem, 2019):
In brackets after ≈: the same amount, converted by molar mass. Activity calls are given as the source filed them. The calls are words filed in the database; no cut-off is given here.

Columns and labels:
[1] = Antibacterial activity against Arthrobacter chlorophenolicus A6MTCC3706 by broth microdilution assay; type: functional; settings: Pseudarthrobacter chlorophenolicus
Outline: (§1)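 Broth microdilution per CLSI; 5×10^5 cfu/mL bacteria in LB broth; compounds from DMSO stocks, final DMSO under 0.6%, with DMSO control. Plates incubated at the strain's recommended growth temperature and time; growth read as OD600.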

Escherichia coli [2] = experiment: Antibacterial activity against Escherichia coli MTCC1916 by broth microdilution assay; type: functional; outline: as §1
Pseudomonas aeruginosa = experiment: Antibacterial activity against Pseudomonas aeruginosa MTCC1688 by broth microdilution assay; type: functional; outline: as §1
HEK293 [3] = experiment: Induction of morphological changes in HEK293 cells at 5 uM by propidium iodide staining based assay; type: cell-based; settings: human, hek293, 5 µM
Calf thymus DNA [4] = experiment: Binding affinity to calf thymus DNA assessed as appearance of induced CD at […] by circular dichroism method; type: nucleic-acid assay; settings: Bos taurus
[5] = system: Pseudarthrobacter chlorophenolicus; experiment: Binding affinity to Arthrobacter chlorophenolicus DNA assessed as change in B-DNA structure by circular dichroism method
Outline: (§2)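 Genomic DNA isolated from overnight cultures of each strain. Titrated with compound from 15 to 60 µM in a 10 mm quartz cuvette. CD spectra recorded from 230 to 500 nm at 100 nm/min; ellipticity followed at 320 nm.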

DNA [6] = experiment: Binding affinity to Staphylococcus aureus DNA assessed as appearance of induced CD up to 60 uM by circular dichroism method; type: nucleic-acid assay; outline: as §2
[7] = system: Pseudarthrobacter chlorophenolicus; experiment: Binding affinity to Arthrobacter chlorophenolicus DNA assessed as appearance of induced CD up to 60 uM by circular dichroism method; outline: as §2
DNA [8] = experiment: Binding affinity to DNA isolated from HEK293 cells assessed as change in B-DNA structure at 15 to 180 uM by circular dichroism method; type: ADME, cell-free; settings: human, hek293, 180 µM
DNA [9] = experiment: Binding affinity to Escherichia coli pBR322 DNA assessed as DNA unwinding at 0.5:1 to 1.5:1 compound to DNA ratio by atomic force microscopic analysis; type: nucleic-acid assay
Outline: (§3)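 Supercoiled pBR322 plasmid treated with compound at [compound]:[DNA bp] ratios of 0.5:1, 1:1, 1.5:1, 2:1 and 3:1. Imaged by atomic force microscopy, with DNA height measured and compared against untreated plasmid.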

DNA [10] = experiment: Binding affinity to Escherichia coli pBR322 DNA assessed as height of DNA at 0.5:1 to 3:1 compound to DNA ratio by atomic force microscopic analysis; type: nucleic-acid assay; outline: as §3
DNA [11] = experiment: Binding affinity to Escherichia coli pBR322 DNA assessed as transition of local to global DNA at 2:1 to 3:1 compound to DNA ratio by atomic force microscopic analysis; type: nucleic-acid assay; outline: as §3
DNA [12] = experiment: Inhibition of ethidium bromide binding to Staphylococcus aureus DNA at 37 degC by fluorescence assay; type: nucleic-acid assay
Outline: (§4)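 S. aureus genomic DNA (10 µM) with EtBr (5 µM) in 10 mM NaP pH 7, 10 mM NaCl and 1% DMSO, at 25 and 37 °C. Titrated with compound from 2.5 to 100 µM. Excitation 480 nm, emission scanned 520–700 nm, corrected for inner filter. Stern–Volmer analysis, triplicates. Variants: pH 6–8, or NaCl raised to 50 and 200 mM.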

Calf thymus DNA [13] = experiment: Binding affinity to calf thymus DNA by isothermal titration calorimetric analysis; type: nucleic-acid assay; settings: Bos taurus
DNA [14] = experiment: Inhibition of ethidium bromide binding to Staphylococcus aureus DNA in presence of 10 to 200 mM NaCl by fluorescence assay; type: nucleic-acid assay; outline: as §4
DNA [15] = experiment: Binding affinity to Staphylococcus aureus DNA assessed as relaxation of DNA strand at 1:1 compound to DNA ratio by atomic force microscopic analysis; type: nucleic-acid assay
Outline: (§5)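 Isolated S. aureus genomic DNA (2.8 Mbp) treated with compound at increasing [compound]:[DNA bp] ratios, up to 3:1. Imaged by atomic force microscopy against untreated DNA.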

DNA [16] = experiment: Binding affinity to Staphylococcus aureus DNA assessed as DNA condensation at 3:1 compound to DNA ratio by atomic force microscopic analysis; type: nucleic-acid assay; outline: as §5
Staphylococcus aureus [17] = experiment: Inhibition of DNA synthesis in Staphylococcus aureus assessed as reduction in [3H]-thymidine incorporation at 3.5 to 5 uM measured after 30 mins by scintillation counting analysis; type: functional, organism-based
Outline: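 Log-phase S. aureus (10^5–10^6 CFU/mL) incubated with 3.5 or 5 µM, then pulsed 30 min with 3H-thymidine (1 µCi/well); cells harvested and counted by liquid scintillation. 5-fluorouracil (2 µM) as positive control.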

HEK293 [18] = experiment: Induction of DNA damage in HEK293 cells at 15 uM by TUNEL staining based confocal laser scanning fluorescence microscopic analysis; type: cell-based; settings: human, hek293, 15 µM
Outline: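 TUNEL in HEK 293 cells treated with 15 µM or 0.5% DMSO control; TdT incorporation of fluorescent nucleotides at strand-break 3′-OH ends, confocal imaging at 60X.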

Staphylococcus aureus [19] = experiment: Induction of morphological changes in Staphylococcus aureus assessed as change in microbe length at 5 uM by atomic force microscopic analysis (reference value: 1.37 +/- 0.09 micrometer); type: functional
Staphylococcus aureus [20] = experiment: Induction of morphological changes in Staphylococcus aureus at 3.5 uM measured after 6 hrs by acridine orange dye based confocal laser scanning fluorescence microscopic analysis; type: functional, organism-based
Outline: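 S. aureus with 3.5 µM for 6 h at 37°C; fixed in paraformaldehyde, permeabilised with 0.2% Triton X-100 and lysostaphin 0.05 mg/mL; stained with acridine orange 3 µM for 5 min at 37°C; confocal imaging at 60X.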

Staphylococcus aureus [21] = experiment: Induction of morphological changes in Staphylococcus aureus assessed as changed population at 3.5 uM measured after 2 hrs by flow cytometric analysis (reference value: 5.71%); type: functional
Staphylococcus aureus [22] = experiment: Induction of morphological changes in Staphylococcus aureus assessed as unchanged population at 3.5 uM measured after 2 hrs by flow cytometric analysis (reference value: 90.4%); type: functional
Staphylococcus aureus [23] = experiment: Induction of morphological changes in Staphylococcus aureus assessed as changed population at 7.5 uM measured after 2 hrs by flow cytometric analysis (reference value: 5.71%); type: functional
Staphylococcus aureus [24] = experiment: Disruption of cell membrane in Staphylococcus aureus assessed as accumulation of propidium iodide positive cells at 3.5 uM by flow cytometric analysis (reference value: 1.7%); type: functional
Staphylococcus aureus [25] = experiment: Disruption of cell membrane in Staphylococcus aureus assessed as accumulation of propidium iodide negative cells at 5 uM by flow cytometric analysis (reference value: 98.2%); type: functional
Staphylococcus aureus [26] = experiment: Disruption of preformed biofilm in Staphylococcus aureus at MIC measured after 12 hrs by crystal violet staining based light microscopic analysis; type: functional, organism-based
Outline: (§6)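 Planktonic cells washed off; 1% crystal violet 10 min, solubilised in 30% acetic acid, A550 read; wells also imaged at 20X by light microscopy.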

[27] = system: Staphylococcus epidermidis; experiment: Disruption of preformed biofilm in Staphylococcus epidermidis up to 4 times MIC measured after 12 hrs by crystal violet staining based light microscopic analysis; type: functional, organism-based; outline: as §6
Escherichia coli [28] = experiment: Disruption of membrane integrity in Escherichia coli assessed as increase in extracellular ALK level at 3.5 to 5 uM measured after 2 hrs by PLP substrate based assay

In the case of `CN(C)CCCNc1nc2cc([N+](=O)[O-])ccc2nc1NCc1ccc(C(F)(F)F)cc1`, the MIC [1] is reported as 0.897 µg/mL (≈ 2 µM), the MIC (Escherichia coli [2]) is reported as 3.36 µg/mL (≈ 7.49 µM) and the MIC (Pseudomonas aeruginosa) is reported as 6.73 µg/mL (≈ 15 µM). For the same compound, the Activity (HEK293 [3]) was “Non-Toxic”, the Activity (Calf thymus DNA [4]) was “Dose-dependent effect” and the Activity [5] was “Dose-dependent effect”. The Activity (DNA [6]) was “Active”, the Activity [7] was “Active” and the Activity (DNA [8]) was “Active”. For the same compound, the Activity (DNA [9]) was “Active”, the Activity (DNA [10]) was 0.32 to 1.3 nm and the Activity (DNA [11]) was “Active”. For the same compound, the inhibition (DNA [12]) was “Active”, the Ka (Calf thymus DNA [13]) was 2.27 ×10⁴ /M and the inhibition (DNA [14]) was “Active”. For the same compound, the Activity (DNA [15]) was “Active”, the Activity (DNA [16]) was “Active” and the inhibition (Staphylococcus aureus [17]) was “Active”. For the same compound, the Activity (HEK293 [18]) was “Toxic”, the Activity (Staphylococcus aureus [19]) was 2.36 um and the Activity (Staphylococcus aureus [20]) was “Active”. It also gave an Activity (Staphylococcus aureus [21]) of 10.2%, an Activity (Staphylococcus aureus [22]) of 86.3% and an Activity (Staphylococcus aureus [23]) of 16.4%. The Activity (Staphylococcus aureus [24]) was 7.96%, the Activity (Staphylococcus aureus [25]) was 79% and the Activity (Staphylococcus aureus [26]) was “Active”. For the same compound, the Activity [27] was “Active” and the Activity (Escherichia coli [28]) was “Active”.
